The values below come from ChEMBL document CHEMBL1125136, “Quinolone antibacterial agents substituted at the 7-position with spiroamines. Synthesis and structure-activity relationships” (1990).

In brackets after ≈: the same amount, converted by molar mass.

As usually defined, the MIC is the lowest concentration found to suppress growth. Low readings indicate greater potency, high ones weaker potency.

For assay [1], the system named is Staphylococcus aureus. In words: Evaluated for minimum inhibitory concentration against […] bacteria Staphylococcus aureus UC-76. It counts as functional. In short, it runs like this:
(§1)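 Broth microdilution MIC by standard technique. Values come from duplicate experiments and are stated as accurate to ±50%.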

The subject of assay [2] is Escherichia coli. In words: Evaluated for minimum inhibitory concentration against gram-negative bacteria Escherichia coli Vogel. It counts as functional. The method in brief: as §1
Assay [3] concerns Escherichia coli. Kind of assay: Evaluated for minimum concentration needed to produce linear DNA at an intensity relative to oxolinic acid at 10 mg/mL. by gyrase mediated cleavage of DNA in Escherichia coli 560. It counts as functional. As to conditions: read-out: MIC.
Assay [4] is described as follows: Evaluated for minimum inhibitory concentration against […] bacteria […] SV-1. It counts as functional. The method in brief: as §1
Assay [5] relates to Pseudomonas aeruginosa. In words: Evaluated for minimum inhibitory concentration against gram-negative bacteria Pseudomonas aeruginosa UI-18. It is filed as functional. The method in brief: as §1
In assay [6] the test system is Klebsiella pneumoniae. Kind of assay: Evaluated for minimum inhibitory concentration against gram-negative bacteria Klebsiella pneumoniae MGH-2. It counts as functional. In short, it runs like this:
as §1

Assay [7] relates to Staphylococcus aureus. In words: Evaluated for minimum inhibitory concentration against […] bacteria Staphylococcus aureus H228. It is filed as functional. In short, it runs like this: as §1
In assay [8] the test system is Streptococcus pyogenes. In words: Evaluated for minimum inhibitory concentration against gram-positive bacteria Streptococcus pyogenes C203.
Assay [9] concerns Pseudomonas. Kind of assay: Evaluated for minimum inhibitory concentration against gram-negative bacteria Pseudomonas rettgeri H1771. It is filed as functional. The method in brief:
as §1

In assay [10] the test system is Enterobacter cloacae. Kind of assay: Evaluated for minimum inhibitory concentration against gram-negative bacteria Enterobacter cloacae HA 2646. It is filed as functional.
The subject of assay [11] is Enterococcus faecalis. In words: Evaluated for minimum inhibitory concentration against gram-positive bacteria Staphylococcus faecalis MGH-2.
The subject of assay [12] is Escherichia coli. In words: In vivo protective dose for mouse protection assay in Escherichia coli Vogel after peroral administration. It counts as functional. As to conditions: po, read-out: PD50. The method in brief: (§2)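 Female Charles River CD-1 mice were given an acute, lethal, systemic infection. A single dose of compound was given at the time of challenge, by the route stated in the line, with 16 animals per dose level. The read-out is the median protective dose (PD50, mg/kg). Per the footnote, values come from 16 animals per test, with a mean variation of ±34%.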

Assay [13] has as its system Escherichia coli. In words: In vivo protective dose was determined in mouse protection assay in Escherichia coli Vogel after subcutaneous administration. It is filed as functional. Particulars: sc, read-out: PD50. In short, it runs like this: as §2

`CCn1cc(C(=O)O)c(=O)c2cc(F)c(N3CCC4(CCCN4)C3)c(F)c21.Cl` (centres undefined): the MIC in assay [1] was found to be 0.8 µg/mL; in assay [2], 0.2 µg/mL; in [4], 1.6 µg/mL; in [5] it was 1.6 µg/mL; in [6], 0.4 µg/mL; in assay [7] it was 1.6 µg/mL. The MIC in [8] worked out at 1.6 µg/mL; in [9] it was 0.8 µg/mL; in assay [10], 0.2 µg/mL; in assay [11], 3.1 µg/mL. Further, in assay [3], the minimum concentration for gyrase-mediated DNA cleavage was found to be 2.5 µg/mL.
`CCn1cc(C(=O)O)c(=O)c2cc(F)c(N3CCC4(CCNC4)C3)nc21.Cl` (centres undefined): the MIC in [1] was determined as 0.4 µg/mL; in assay [2] it was 0.8 µg/mL; in assay [4] it was 0.8 µg/mL; in assay [5] it was 0.8 µg/mL; in assay [6], 3.1 µg/mL; in assay [7], 3.1 µg/mL. Besides, the MIC was 0.2 µg/mL in assay [8], 12.5 µg/mL in [9], 0.8 µg/mL in [10] and 1.6 µg/mL in assay [11]. Further, the minimum concentration for gyrase-mediated DNA cleavage in [3] is 5 µg/mL. Moreover, the ED50 in assay [12] is more than 100 mg/kg; in assay [13], 28 mg/kg.
`NC1CCN(c2c(F)cc3c(=O)c(C(=O)O)cn(C4CC4)c3c2F)C1` (centres undefined): the MIC in assay [1] came out at 0.025 µg/mL (≈ 0.0716 µM); in assay [2], 0.013 µg/mL (≈ 0.0372 µM); in assay [4] it was 0.05 µg/mL (≈ 0.143 µM); in assay [5] it was 0.1 µg/mL (≈ 0.286 µM); in assay [6], 0.025 µg/mL (≈ 0.0716 µM); in assay [7] it was 0.05 µg/mL (≈ 0.143 µM). In addition, the MIC in assay [8] is 0.25 µg/mL (≈ 0.716 µM); in assay [9] it was 0.05 µg/mL (≈ 0.143 µM); in [10], 0.025 µg/mL (≈ 0.0716 µM); in assay [11], 0.05 µg/mL (≈ 0.143 µM). Besides, in assay [3], the minimum concentration for gyrase-mediated DNA cleavage turned out to be 0.1 µg/mL.
With `CCn1cc(C(=O)O)c(=O)c2cc(F)c(N3CCC4(CCNC4)C3)c(F)c21` (centres undefined), the MIC in assay [1] was 0.05 µg/mL (≈ 0.132 µM); in [2], 0.1 µg/mL (≈ 0.265 µM); in assay [4], 0.2 µg/mL (≈ 0.53 µM); in [5], 0.8 µg/mL (≈ 2.12 µM); in assay [6], 0.2 µg/mL (≈ 0.53 µM); in assay [7] it was 0.1 µg/mL (≈ 0.265 µM). The MIC in [8] came to 0.1 µg/mL (≈ 0.265 µM); in assay [9] it was 1.6 µg/mL (≈ 4.24 µM); in [10], 0.2 µg/mL (≈ 0.53 µM); in assay [11], 0.2 µg/mL (≈ 0.53 µM). Further, the minimum concentration for gyrase-mediated DNA cleavage in assay [3] was 2.5 µg/mL. For the same molecule, the ED50 in [12] is more than 100 mg/kg; in [13], 15 mg/kg.
Turning to `CCn1cc(C(=O)O)c(=O)c2cc(F)c(N3CCC(N)C3)c(F)c21` (centres undefined), the MIC in [1] is 0.05 µg/mL (≈ 0.148 µM); in assay [2], 0.05 µg/mL (≈ 0.148 µM); in [4], 0.4 µg/mL (≈ 1.19 µM); in assay [5], 0.4 µg/mL (≈ 1.19 µM); in assay [6], 0.2 µg/mL (≈ 0.593 µM); in [7] it was 0.4 µg/mL (≈ 1.19 µM). The MIC in assay [8] stood at 0.4 µg/mL (≈ 1.19 µM); in assay [9], 0.2 µg/mL (≈ 0.593 µM); in assay [10], 0.1 µg/mL (≈ 0.296 µM); in [11], 0.8 µg/mL (≈ 2.37 µM). Moreover, the minimum concentration for gyrase-mediated DNA cleavage in assay [3] turned out to be 1 µg/mL.
On to `CC1COc2c(N3CCC4(CCN(C)C4)C3)c(F)c(N)c3c(=O)c(C(=O)O)cn1c23` (centres undefined), for which the MIC amounted to 0.1 µg/mL (≈ 0.24 µM) in assay [1]; 0.4 µg/mL (≈ 0.96 µM) in assay [2]; 0.4 µg/mL (≈ 0.96 µM) in assay [4]; 12.5 µg/mL (≈ 30 µM) in assay [5]; 0.8 µg/mL (≈ 1.92 µM) in assay [6]; 0.4 µg/mL (≈ 0.96 µM) in [7]. Moreover, the MIC in [8] is 0.2 µg/mL (≈ 0.48 µM); in assay [9], 6.3 µg/mL (≈ 15.1 µM); in [10], 0.4 µg/mL (≈ 0.96 µM); in [11], 0.4 µg/mL (≈ 0.96 µM). Also, the minimum concentration for gyrase-mediated DNA cleavage in [3] was found to be 1 µg/mL.
For the molecule `CCN1CCC2(CCN(c3c(F)cc4c(=O)c(C(=O)O)cn(C5CC5)c4c3F)C2)C1` (centres undefined), the MIC in [1] stood at 0.025 µg/mL (≈ 0.0599 µM); in [2], 0.1 µg/mL (≈ 0.24 µM); in assay [4], 0.2 µg/mL (≈ 0.479 µM); in assay [5] it was 1.6 µg/mL (≈ 3.83 µM); in [6], 0.2 µg/mL (≈ 0.479 µM); in [7], 0.1 µg/mL (≈ 0.24 µM). Besides, the MIC was determined as 0.2 µg/mL (≈ 0.479 µM) in assay [8], 0.4 µg/mL (≈ 0.958 µM) in assay [9], 0.2 µg/mL (≈ 0.479 µM) in [10] and 0.1 µg/mL (≈ 0.24 µM) in assay [11]. The minimum concentration for gyrase-mediated DNA cleavage in assay [3] amounted to 0.5 µg/mL.
As to `CCn1cc(C(=O)O)c(=O)c2c(F)c(F)c(N3CCC4(CCN(C)C4)C3)c(F)c21` (centres undefined), the minimum inhibitory concentration (MIC) in assay [1] was found to be 0.2 µg/mL (≈ 0.489 µM); in [2] it was 0.8 µg/mL (≈ 1.95 µM); in assay [4], 0.8 µg/mL (≈ 1.95 µM); in [5] it was 6.3 µg/mL (≈ 15.4 µM); in assay [6], 1.6 µg/mL (≈ 3.91 µM); in [7] it was 0.8 µg/mL (≈ 1.95 µM). The MIC is 1.6 µg/mL (≈ 3.91 µM) in assay [8], 6.3 µg/mL (≈ 15.4 µM) in assay [9], 0.8 µg/mL (≈ 1.95 µM) in assay [10] and 1.6 µg/mL (≈ 3.91 µM) in assay [11]. The minimum concentration for gyrase-mediated DNA cleavage in [3] was 5 µg/mL. Besides, the ED50 in assay [12] came out at 22 mg/kg; in assay [13] it was 12.5 mg/kg.
